Screening results from PubChem BioAssay.
Shown are actives, neighbours in structure and some others; about 2.3% of the full set was active somewhere.
Scp1 inh: blocks human Scp-1 phosphatase activity | Q9GZU7 | Recombinant Scp1, phosphopeptide, malachite green phosphate absorbance | inhibition, % at 20 µM | hit rate 0.88% among 340,000 | AID 493091;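 active means inhibition above about 50% at 20 µM, limit read from the data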;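 further: plate controls were DMSO wells with enzyme for no effect and wells lacking enzyme for full effect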
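Test system – truncated SCP-1 phosphatase (76-261aa) · Reagent – Phosphorylated 17-residue peptide substrate · Incubation – 45 min room-temperature reaction, 5 min colour, 30 min stabiliser · Detection – colorimetric phosphate reagent with accelerator and stabiliser, absorbance at 630 nm · Measure – % inhibition at 20 µM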
NadD block: inhibitors of Staphylococcus aureus NadD. inhibition, % at 20 µM. hit rate 0.78% among 360,000. purified NadD enzyme, colorimetric absorbance read-out; in the data active means inhibition above about 26%
SUMO1-SIM PPI: alters human SUMO1 binding to SIM partners | hit rate 0.33% among 360,000 | SUMO1 binding to a labelled peptide, TR-FRET, 1 h | P63165 | inhibition, % at 20 µM; in the data active means inhibition above about 37%
LMPTP inh: blocks human LMPTP phosphatase | P24666 | recombinant LMPTP-A, OMFP fluorogenic substrate, fluorescence intensity | inhibition, % at 20 µM | hit rate 0.22% among 360,000 | AID 651560;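 active means compounds that cut the enzyme signal by at least half of the control window in the single-dose screen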;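 further: plate controls were DMSO wells with enzyme plus substrate for no effect and substrate without enzyme for full effect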
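test system = LMPTP-A | amount = 0.625 nM LMPTP-A final | reagent = fluorogenic phosphatase substrate OMFP at 400 µM final | incubation = 50 min at room temperature | benchmarks = no-enzyme low control, uninhibited high control | medium = Bis-Tris pH 6.0, DTT, detergent | signal = fluorescence intensity of OMFP turnover product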
STEP block: STEP (human) phosphatase inhibition; P54829; recombinant STEP, OMFP fluorogenic substrate, fluorescence; inhibition, % at 20 µM; hit rate 0.25% among 360,000;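 active means inhibition at 20 µM, scaled per plate between control wells, above about 37%, limit read from the data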;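 further: 0% = DMSO with enzyme and substrate and 100% = substrate only without enzyme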
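Measure: Control-normalized % inhibition with plate pattern correction | Test system: STEP phosphatase, cell-free reaction | Medium: pH 6.0 Bis-Tris with DTT and Tween 20 | Technique: Fluorescence, 480/540 nm | Times: Reaction 20 min, ambient temperature | Doses: Single compound dose of 20 µM, 1% DMSO final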
DNMT1 inh: inhibitors of human DNMT1. inhibition (reported as % activation of signal), % at 10 µM. DNMT1 molecular beacon, Hinp1I cleavage, fluorescence. AID 588458. hit rate 0.83% among 360,000. P26358; in the data active means inhibition above about 50%
NadD inh conf: NadD (S. aureus) inhibition, single concentration confirmation. hit rate 13% among 2,000. inhibition, % at 20 µM. purified S. aureus NadD, colorimetric enzyme assay. shares compounds with NadD block; in the data active means inhibition mostly above about 42%, no sharp cut-off; inactive means mostly below about 42%
Starred values were filed as active, the others as inactive; x = no result given.

SMILES | Scp1 inh | NadD block | SUMO1-SIM PPI | LMPTP inh | STEP block | DNMT1 inh | NadD inh conf
O=C(COc1ccc(F)cc1)NCCCn1ccnc1 | -2 | -5 | -4 | -5 | -1 | 1 | x
CCN1CCN(Cc2ccc(NC(=O)CC3Oc4ccc(C)cc4NC3=O)cc2)CC1 (configuration not stated) | -12 | -2 | -2 | 0 | -1 | 0 | x
Cc1ccc([N+](=O)[O-])cc1S(=O)(=O)Nc1ccc(-c2ccc(N3CCOCC3)nn2)cc1 | 7 | 12 | -22 | 1 | 0 | -1 | x
O=C(CSc1nc2nc3c(cc2c(=O)n1-c1ccccc1)CCCC3)Nc1cccc2ccccc12 | 11 | 41* | -6 | 3 | 7 | -7 | 19
CCc1c(C)nn(C(=O)/C(C#N)=C\N(C)C)c1C | 1 | -8 | -2 | -1 | -4 | -1 | x
CC(C)C[C@H]1CN([C@@H](Cc2ccc(O)cc2)CN2CCC[C@@H]2CN2C(=O)C(=O)NC[C@@H]2Cc2ccccc2)C(=O)C(=O)N1CC1CCCCC1 | 10 | 31* | 5 | -1 | -1 | 8 | 37
C#Cc1ccc([C@H]2C=C(C(=O)NCc3nc4ccccc4[nH]3)O[C@@H](OCc3ccc(CO)cc3)C2)cc1 | 0 | 33* | -1 | 3 | -1 | -9 | 46*
C/C(=N\Nc1nc(-c2cc(C)ccc2C)cs1)c1cc2c(ccc3ccccc32)oc1=O | 15 | 48* | -7 | 2 | 1 | 3 | 4
O=C(NC1CCCC1)C(c1ccccc1)n1c(CSCCOc2ccccc2)nc2ccccc21 (configuration not stated) | x | x | 4 | 1 | x | x | x
Cc1ccc(NC(=O)C2(NC(=O)c3ccccn3)CCCCC2)cc1Br | -2 | 9 | -2 | 0 | 0 | 1 | x
O=C(O)c1ccc(NS(=O)(=O)Cc2ccc(Cl)c(Cl)c2)cc1 | -5 | 1 | 9 | 0 | 2 | 7 | x
CC(C)C[C@@H](CN1CCCC1CN1C(=S)NC[C@@H]1Cc1ccc(O)cc1)N1C[C@H](Cc2ccccc2)N(CC2CCCCCC2)C1=S (some centres not stated) | 10 | 23 | -1 | 3 | 8 | -4 | x
CCCOc1cccc(C(=O)NCCNC(=O)c2cnccn2)c1 | -5 | 3 | 2 | 0 | -1 | 0 | x
Cc1cc(C)c(NC(=O)Cn2nnc(C(=O)NCCc3ccccc3)c2N)c(C)c1 | -2 | 0 | 8 | 0 | -2 | 23 | x
Cc1ccc(CC(=O)NCc2ccc(F)cc2)cc1 | 1 | 4 | -5 | -2 | 0 | 5 | x
Cc1ccc(-n2nc3c(c2NC(=O)/C=C\c2ccc4c(c2)OCO4)CSC3)c(C)c1 | -10 | 31* | -1 | 2 | 1 | 0 | 57*
Cc1nn(-c2ccccc2)nc1CNC(=O)C1CC1 | -11 | -1 | 1 | -1 | -2 | 0 | x
Cc1ccc(S(=O)(=O)NC2=C(N3CCN(Cc4ccccc4)CC3)C(=O)c3ccccc3C2=O)cc1 | 6 | 8 | 6 | 1 | -1 | -17 | x
Cn1cc(C(=O)c2ccc(Cl)cc2Cl)cc1C(=O)N/N=C(\N)COc1ccccc1 | 38 | -2 | 3 | -3 | 4 | -5 | x
COc1cc(C=NO)nc(-c2ccccn2)c1 | -10 | -1 | 0 | 0 | -2 | -2 | x
Nc1nc(COc2ccccc2C=O)nc(Nc2ccccc2)n1 | -11 | 29* | -4 | -3 | 1 | -10 | 36*
S=C(Nc1ccc(Oc2ccc(NC(=S)NC3CCCCC3)cc2)cc1)NC1CCCCC1 | -3 | 35* | 3 | -1 | 2 | -3 | 31
COc1ccc(-c2csc(NC(=O)c3ccccc3NS(=O)(=O)c3ccc(C)cc3)n2)cc1 | -12 | 42* | 25 | 3 | 0 | -31 | 51*
Cc1ccc(-c2csc3ncnc(SCc4ccc(C(=O)O)cc4)c23)cc1 | -12 | 32* | 3 | 4 | 1 | 0 | 44
Cn1cc(C(=O)c2ccc(Cl)cc2Cl)cc1C(=O)N/N=C(\N)COc1ccc(Cl)cc1 | 11 | 32* | -2 | 4 | 0 | -11 | 35
SMILES | Scp1 inh | NadD block | SUMO1-SIM PPI | LMPTP inh | STEP block | DNMT1 inh | NadD inh conf
COc1ccc(/C=N/Nc2ccc(C(=O)O)cc2)c(OC)c1OC | -2 | -3 | -12 | 0 | 3 | 0 | x
CCCNS(=O)(=O)c1ccc(OCC(=O)N2CCCC2)cc1 | 5 | -1 | -3 | -2 | -1 | 1 | x
CCS(=O)(=O)N1CCC(C(=O)NCc2ccc3c(c2)OCO3)CC1 | -6 | -1 | -1 | -1 | 0 | 0 | x
CC(C)c1ccc(NC(=O)c2cc(S(=O)(=O)N3CCCCC3)c[nH]2)cc1 | -10 | 0 | 3 | 1 | 1 | 14 | x
N#C/C(=C\c1cccc(Oc2ccc(C(F)(F)F)cc2[N+](=O)[O-])c1)c1nc2ccccc2[nH]1 | 24 | 38* | -1 | 3 | 4 | -10 | 10
Cc1ccc(C)c(S(=O)(=O)NCCOc2nc(NC(C)C)nc(NC(C)C)n2)c1 | 0 | 1 | 0 | 0 | -1 | 1 | x
NC(=S)N/N=C/c1cccc(O)c1O | -3 | -5 | 2 | 4 | 2 | 0 | x
N#CC1=C(N)NC(SCC(=O)c2ccc(Cl)cc2)=C(C#N)C12CCCC2 | 1 | 33* | -5 | 1 | 1 | 0 | 38
O=C(Nc1ccc(S(=O)(=O)Nc2nccs2)cc1)c1cc(-c2ccccc2Cl)nc2ccccc12 | -5 | 67* | 6 | -1 | -2 | -15 | 65*
CCOC(=O)c1sc2c(c1C)c(=O)n(CCO)c(=O)n2Cc1ccccc1 | -7 | -1 | -1 | 0 | 2 | 0 | x
O=C(CN1C(=O)c2cccc3cccc1c23)NC1CCCCC1 | 4 | 1 | -6 | 0 | -1 | -1 | x
